Results as given in paper PMC4899155 (Molecular pharmaceutics, 2016).

Key:
Jurkat cells [1] = test: Intracellular calcium assay; assay type: cell-based, human
Jurkat cells [2] = test: IL-2 ELISA assay in PMA/PHA stimulated Jurkat cells; assay type: cell-based, human; settings: for IL-2 secretion: PMA/PHA stimulated Jurkat cells
How it was run: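 Jurkat cells were kept in RPMI 1640 with L-glutamine and 10% FBS at 37°C, 5% CO2, about 10^6 cells/ml. […] After 15 min, a PHA (25 μg/mL)/PMA (1.25 μg/ml) mixture in PBS:DMSO (80:1) was added and cells were incubated 24 h at 37°C. Supernatant IL-2 was measured by human IL-2 ELISA.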

Balb/c mice = test: Rotarod assay; assay type: in vivo, mouse; settings: 10 minutes after injection, 15 rpm
α4β3γ2 GABAAR = α4β3γ2 GABAAR (Homo sapiens, UniProt P18507+P48169); settings: α4β3γ2 ref 27; cited from earlier work
α4β3γ2 GABAAR, sequence (P48169 36-554): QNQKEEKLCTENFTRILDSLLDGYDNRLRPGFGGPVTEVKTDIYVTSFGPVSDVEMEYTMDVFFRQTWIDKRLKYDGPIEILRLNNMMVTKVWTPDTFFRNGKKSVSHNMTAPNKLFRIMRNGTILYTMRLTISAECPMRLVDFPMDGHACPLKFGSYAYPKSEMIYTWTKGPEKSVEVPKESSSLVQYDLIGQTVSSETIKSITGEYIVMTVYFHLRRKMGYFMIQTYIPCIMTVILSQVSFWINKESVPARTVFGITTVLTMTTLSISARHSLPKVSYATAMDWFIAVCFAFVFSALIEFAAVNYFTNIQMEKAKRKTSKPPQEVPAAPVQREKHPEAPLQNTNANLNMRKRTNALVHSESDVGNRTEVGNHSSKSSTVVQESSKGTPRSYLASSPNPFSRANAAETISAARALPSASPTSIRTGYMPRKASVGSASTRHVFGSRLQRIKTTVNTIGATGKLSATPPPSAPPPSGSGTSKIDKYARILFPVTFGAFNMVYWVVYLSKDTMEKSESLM
α4β3γ2 GABAAR, sequence (P28472 26-473 partner): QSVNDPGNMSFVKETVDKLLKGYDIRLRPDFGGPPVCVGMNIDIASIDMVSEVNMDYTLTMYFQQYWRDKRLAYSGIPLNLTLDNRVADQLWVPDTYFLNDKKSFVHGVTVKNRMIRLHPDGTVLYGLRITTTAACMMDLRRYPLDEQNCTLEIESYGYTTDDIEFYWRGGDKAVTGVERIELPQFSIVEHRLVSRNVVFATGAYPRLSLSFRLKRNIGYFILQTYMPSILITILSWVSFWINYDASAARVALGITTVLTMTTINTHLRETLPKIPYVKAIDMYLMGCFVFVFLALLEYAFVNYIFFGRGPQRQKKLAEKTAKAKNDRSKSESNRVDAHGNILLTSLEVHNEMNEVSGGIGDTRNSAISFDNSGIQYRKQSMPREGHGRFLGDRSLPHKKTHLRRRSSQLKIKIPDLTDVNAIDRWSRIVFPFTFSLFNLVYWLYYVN
α4β3γ2 GABAAR, sequence (P18507 40-475): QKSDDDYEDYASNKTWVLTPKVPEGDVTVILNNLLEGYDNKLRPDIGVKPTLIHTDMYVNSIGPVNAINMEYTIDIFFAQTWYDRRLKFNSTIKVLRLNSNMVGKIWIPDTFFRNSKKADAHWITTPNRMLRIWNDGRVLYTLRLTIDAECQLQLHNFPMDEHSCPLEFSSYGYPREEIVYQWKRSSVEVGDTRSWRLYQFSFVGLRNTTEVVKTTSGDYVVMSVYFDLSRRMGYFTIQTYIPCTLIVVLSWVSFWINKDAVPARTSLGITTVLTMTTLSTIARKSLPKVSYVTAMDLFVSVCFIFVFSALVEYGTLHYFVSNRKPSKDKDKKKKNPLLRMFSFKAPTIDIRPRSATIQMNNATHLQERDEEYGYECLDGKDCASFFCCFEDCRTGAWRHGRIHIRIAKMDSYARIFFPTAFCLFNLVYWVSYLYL

Ova S/C Balb/c mice [3] = test: Mucin volume density; assay type: in vivo, mouse
How it was run: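 Ova-sensitized/challenged Balb/c mice were dosed as single 20 mg/kg i.p. 40 min before analysis, twice-daily 20 mg/kg i.p. for 5 days, osmotic pump 20 mg/kg/day for 7 days, or dexamethasone 4 mg/kg daily for 8 days. Formalin-perfused lungs were cut into 5 μm paraffin sections and stained with periodic acid fluorescent Schiff. Mucin area in axial-bronchus epithelium per basement-membrane length was normalized to control and Ova groups (5-7 mice/group).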

α6β3γ2 GABAAR = settings: at concentrations higher that 1 μM ref 27; cited from earlier work
[4] = Blood concentration under repeated dosing / osmotic minipump in Ova S/C mice; assay type: in vivo, Balb/c mice
How it was run: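 Ova-sensitized/challenged Balb/c mice received test compound by surgically implanted osmotic minipump at 20 mg/kg/day for 7 days, or by two i.p. injections daily over the 5-day challenge period. Blood concentration was taken on the day of airway hyper-responsiveness measurement (day 28).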

[5] = tested on: guinea pig tracheal rings; test: Guinea pig airway smooth muscle organ bath; assay type: cell-based; settings: 100 μM, rings contracted with 1 μM substance P, compared to vehicle
Ova S/C Balb/c mice [6] = test: Airway eosinophilia; assay type: in vivo, mouse
[7] = Stability in mouse plasma; assay type: in vitro ADME
[8] = Metabolic stability in human S9 fraction; assay type: in vitro ADME; settings: 1 hour incubation
[9] = Metabolic stability in mouse S9 fraction; assay type: in vitro ADME; settings: 1 hour incubation
[10] = Metabolic stability in mouse liver microsomes; assay type: in vitro ADME
Jurkat cells [11] = test: Automated patch-clamp electrophysiology for Jurkat cells; assay type: cell-based, human; settings: in the presence of an EC3 concentration of GABA (0.3 μM)
Ova S/C Balb/c mice [12] = test: Airway hyper-responsiveness to methacholine; assay type: in vivo, mouse
How it was run: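 Male Balb/c mice were sensitized i.p. with 2 mg/kg/d ovalbumin in 2 mg alum on days 0, 7 and 14, then challenged intranasally with 1 mg/kg/d ovalbumin on days 23–27. Dosing was by i.p. injection 40 min before testing, or twice daily during challenge. The dexamethasone control was 4 mg/kg i.p. daily for 8 days. sRaw was measured versus aerosolized methacholine (mg/ml) in conscious mice (4-7/group, mean ± SEM).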

[13] = Metabolic stability in human liver microsomes; assay type: in vitro ADME
[14] = Single dose pharmacokinetic study in mice; assay type: in vivo; settings: 5 mg/kg i.p.
How it was run: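 Mice received a single 5 mg/kg i.p. dose of test compound in 10% DMSO, 40% propylene glycol and 50% PBS. Compound levels were followed over time in brain, lung and blood, with N = 3.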

In the case of `NCCCC(=O)O` [GABA, reference compound], the “increase in [Ca2+]i” value (Jurkat cells [1]; 150 mM) is reported as “fully suppressed”, the “concentration able to reduce the [Ca2+]i levels” value (Jurkat cells [1]; Jurkat cells) is reported as no less than 30 mM and the “IL-2 secretion” value (Jurkat cells [2]; 1 nM) is reported as “ineffective”. The “IL-2 secretion” value (Jurkat cells [2]; 100 nM) was “significantly reduced secretion of IL-2”.
In the case of `CCOC(=O)c1ncn2c1[C@@H]1CCCN1C(=O)c1cc(OC)ccc1-2` [XHE-III-74EE], the “motor impairment on rotarod” value (Balb/c mice; 5 mg/kg i.p.) is listed as “did not impair motorsensory coordination”, the “motor impairment on rotarod” value (Balb/c mice; 40 mg/kg i.p.) is listed as “did cause motor-impairing effects” and the “reported GABAAR subtype selectivity” value (α4β3γ2 GABAAR) is listed as “subtype-selective”. The “airway mucous metaplasia / mucin volume density” value (Ova S/C Balb/c mice [3]; 20 mg/kg i.p. injections daily for 5 days) was “did not significantly change airway mucous metaplasia”, the “airway mucous metaplasia / mucin volume density” value (Ova S/C Balb/c mice [3]; 20 mg/kg/day via osmotic pump) was “no change in airway mucous metaplasia” and the “mucin production” value (Ova S/C Balb/c mice [3]; acute, single i.p. injection for 40 minutes) was “did not change mucin production”. For the same molecule, the “reported activity at α6β3γ2 GABAAR” value (α6β3γ2 GABAAR) was “some activity”, the “blood concentration, continuous release by implanted minipumps” value ([4]; implanted minipumps (Discussion)) was 27.2 ng/mL and the “constant blood concentration at the day of AHR measurement” value ([4]; implanted minipumps, 20 mg/kg/day for 7 days) was 27.2 ± 2.7 ng/g. For the same molecule, the cmax ([4]; twice daily i.p. injection) was 216 ng/mL, the “relaxation of airway smooth muscle contractile force” value [5] was “induced active relaxation” and the “extent of inhibition of PMA/PHA-induced increases in [Ca2+]i” value (Jurkat cells [1]; Jurkat cells, Fluo-4) was “partial inhibition”. For the same molecule, the IC50 (Jurkat cells [1]; read-out: IC50, PMA/PHA-induced increase in [Ca2+]i, Jurkat cells, Fluo-4) was 24.3 ± 9.8 nM, the “airway eosinophilia” value (Ova S/C Balb/c mice [6]; 20 mg/kg twice i.p. injection daily for 5 days) was “not effective in reducing airway eosinophilia” and the “airway eosinophilia” value (Ova S/C Balb/c mice [6]; 20 mg/kg via osmotic pump) was “no change in airway eosinophilia”. The “airway eosinophilia” value (Ova S/C Balb/c mice [6]; acute, single i.p. injection 20 mg/kg for 40 minutes) was “not effective in reducing airway eosinophilia”, the “Mouse plasma (stability; row prints no unit or time)” value ([7]; Table 1 of in vitro metabolic stability) was 92.6 ± 0.2 and the “stability in blood plasma” value ([7]; at least one hour) was “stable in blood plasma”. For the same molecule, the “human S9 fraction % remaining after 1 hour” value [8] was 95.6 ± 0.3%, the “Mouse S9 fraction % remaining after 1 hour” value [9] was 98.4 ± 0.4% and the “Mouse liver microsomes % remaining after 1 hour” value ([10]; 1 hour incubation) was 86.3 ± 0.3%. For the same molecule, the “predicted half-life” value ([10]; mouse liver microsomes and S9 fraction) was “several hours”, the GABA-induced current potentiation (Jurkat cells [11]) was 734% and the “IL-2 production” value (Jurkat cells [2]; under similar conditions, without supplemental GABA) was “did not reduce IL-2 production”. For the same molecule, the “methacholine-induced AHR (sRaw), words” value (Ova S/C Balb/c mice [12]; 20 mg/kg i.p. twice daily for 5 days) was “reduced methacholine-induced AHR”, the “methacholine-induced AHR (sRaw), words” value (Ova S/C Balb/c mice [12]; osmotic pump, 20 mg/kg daily for 7 days) was “effective in reducing AHR at low concentrations of methacholine” and the “methacholine-induced AHR (sRaw), words” value (Ova S/C Balb/c mice [12]; single i.p. 10 mg/kg, 40 minutes prior to analysis) was “did not alter AHR”. For the same molecule, the “methacholine-induced AHR (sRaw), words” value (Ova S/C Balb/c mice [12]; single i.p. 20 mg/kg, 40 minutes prior to analysis) was “did not alter AHR”, the “human liver microsomes % remaining after 1 hour” value ([13]; 1 hour incubation) was 99.2 ± 0.15% and the “predicted half-life” value ([13]; human liver microsomes and S9 fraction) was “several hours”. The “AUC in brain as % of the AUC in blood” value [14] was 79%, the “AUC in lung as % of the blood AUC” value [14] was 60% and the “Cmax in blood versus lung” value [14] was “roughly two times higher in blood than in lung”. For the same molecule, the Tmax in blood [14] was 10 min, the Tmax in lung [14] was 3 min and the half-life in brain [14] was 36.7 min. It also gave a half-life in lung [14] of 17.6 min.
With `C[C@@H]1C[C@H]2[C@@H]3CCC4=CC(=O)C=C[C@]4(C)[C@@]3(F)[C@@H](O)C[C@]2(C)[C@@]1(O)C(=O)CO` [dexamethasone, reference compound] the “airway mucous metaplasia / mucin volume density” value (Ova S/C Balb/c mice [3]; single i.p. injection daily for 8 days, 4 mg/kg, p<0.01) was “significantly decreased mucous metaplasia” and the “airway eosinophilia” value (Ova S/C Balb/c mice [6]; 4 mg/kg i.p. daily for 8 days) was “significantly decreased airway eosinophilia”.
With `CN1C(=O)CN=C(c2ccccc2)c2cc(Cl)ccc21` [diazepam, reference compound] the “motor impairment on rotarod” value (Balb/c mice; 5 mg/kg i.p.) was “induced significant motor impairment”.
